Assay [1] concerns the target Human immunodeficiency virus type 1 reverse transcriptase (Human immunodeficiency virus 1, UniProt Q72547, L210W/M184V/M41L/T215Y). As to the kind of experiment: Binding affinity to HIV1 LAI reverse transcriptase M41L/L210W/T215Y/M184V mutant.
The target of assay [2] is Human immunodeficiency virus type 1 reverse transcriptase (Human immunodeficiency virus 1, UniProt Q72547). As to the kind of experiment: Binding affinity to wild type HIV1 LAI reverse transcriptase. The procedure, abridged:
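Bacterially expressed, purified RT, corrected for active-site concentration, preincubated at 400 nM with 40 nM 5′-³²P-labelled 20-nt DNA primer annealed to a 57-nt DNA template in 50 mM Tris-HCl pH 7.5, 50 mM KCl. It was then rapid-quench mixed 1:1 with nucleotide in the same buffer plus 20 mM MgCl₂. EDTA quench at 10 ms–30 min; urea-PAGE. k_obs fitted single-exponential; K_d from hyperbolic k_obs-versus-concentration fit.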

Assay [3] deals with Human immunodeficiency virus 1. As to the kind of experiment: Binding affinity to HIV1 LAI reverse transcriptase M41L/L210W/T215Y/M184V/G333D mutant relative to wild type.
The subject of assay [4] is Human immunodeficiency virus type 1 reverse transcriptase (Human immunodeficiency virus 1), Q72547 [M41L,L210W,T215Y]. As to the kind of experiment: Ratio of Kpol to Kd for HIV1 LAI reverse transcriptase M41L/L210W/T215Y mutant. A digest of the protocol:
(§1)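 Pre-steady-state rapid quench: 400 nM active-site RT and 40 nM ³²P-P20/T57 DNA T/P were preincubated in 50 mM Tris-HCl pH 7.5, 50 mM KCl, then mixed with nucleotide in the same buffer containing 20 mM MgCl₂. Quenched with 0.3 M EDTA from 10 ms to 30 min, run on urea-PAGE. kobs came from single-exponential fits; kpol and Kd came from a hyperbolic fit versus nucleotide concentration.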

Assay [5] concerns Human immunodeficiency virus type 1 reverse transcriptase (Human immunodeficiency virus 1), Q72547 [M41L,L210W,T215Y,M184V]. As to the kind of experiment: Ratio of Kpol to Kd for HIV1 LAI reverse transcriptase M41L/L210W/T215Y/M184V mutant. The procedure, abridged: as §1
The target in assay [6] is Human immunodeficiency virus type 1 reverse transcriptase (Human immunodeficiency virus 1) (UniProt Q72547). Briefly: Ratio of Kpol to Kd for wild type HIV1 LAI reverse transcriptase. A digest of the protocol: as §1
The subject of assay [7] is Human immunodeficiency virus type 1 reverse transcriptase (Human immunodeficiency virus 1), Q72547 [M184V]. As to the kind of experiment: Resistance (selectivity ratio) of HIV1 LAI reverse transcriptase M184V mutant relative to wild type.
Assay [8] in a line: Binding affinity to HIV1 LAI reverse transcriptase M41L/L210W/T215Y/M184V/G333D mutant. Set-up: species or system Human immunodeficiency virus 1.
The subject of assay [9] is Human immunodeficiency virus 1. As to the kind of experiment: Ratio of Kpol to Kd for HIV1 LAI reverse transcriptase M41L/L210W/T215Y/M184V/G333D mutant. A digest of the protocol: as §1
Assay [10] addresses Human immunodeficiency virus type 1 reverse transcriptase (Human immunodeficiency virus 1, UniProt Q72547, M184V). Briefly: Binding affinity to HIV1 LAI reverse transcriptase M184V mutant.
Assay [11] concerns Human immunodeficiency virus type 1 reverse transcriptase (Human immunodeficiency virus 1), Q72547 [M41L,L210W,T215Y,M184V]. As to the kind of experiment: Binding affinity to HIV1 LAI reverse transcriptase M41L/L210W/T215Y/M184V mutant relative to wild type.
Assay [12] has as its system Human immunodeficiency virus type 1 reverse transcriptase (Human immunodeficiency virus 1), Q72547 [M184V]. Briefly: Ratio of Kpol to Kd for HIV1 LAI reverse transcriptase M184V mutant. The procedure, abridged: as §1
In assay [13] the target is Human immunodeficiency virus type 1 reverse transcriptase (Human immunodeficiency virus 1, UniProt Q72547, L210W/M41L/T215Y). Briefly: Binding affinity to HIV1 LAI reverse transcriptase M41L/L210W/T215Y mutant.
For assay [14], the system named is Human immunodeficiency virus type 1 reverse transcriptase (Human immunodeficiency virus 1), Q72547 [M41L,L210W,T215Y]. As to the kind of experiment: Binding affinity to HIV1 LAI reverse transcriptase M41L/L210W/T215Y mutant relative to wild type.

For the molecule `Nc1ccn([C@@H]2CS[C@H](COP(=O)(O)OP(=O)(O)OP(=O)(O)O)O2)c(=O)n1` [LAMIVUDINE TRIPHOSPHATE], the dissociation constant Kd (as a rule, the concentration at which binding is half-saturated) worked out at 9.8 µM in [1]; 0.37 µM in [2]; 17.8 µM in assay [8]; 8.2 µM in assay [10]; 0.43 µM in assay [13]. Further, the fold change (FC) in assay [3] was determined as 116; in assay [11], 61.8; in assay [14] it was 1.5. Moreover, the Ratio stood at 0.04 in assay [4]; 0.0004 in assay [5]; 0.06 in assay [6]; 0.00028 in [9]; 0.00061 in [12]. For the same molecule, in assay [7], the fold resistance is 48.8.
For `Cc1cn([C@H]2C[C@H](N=[N+]=[N-])[C@@H](COP(=O)(O)OP(=O)(O)OP(=O)(O)O)O2)c(=O)[nH]c1=O` [ZIDOVUDINE TRIPHOSPHATE], the fold change (FC) in assay [3] came out at 1.81; in [11] it was 1.76; in [14], 1.14. The Ratio in [4] amounted to 4.26; in [5], 1.3; in [6], 4.41; in assay [9] it was 1.1; in assay [12] it was 2.41. The fold resistance in assay [7] came to 1.13. Also, in assay [8], binding was put at a Kd of 3.81 µM.
As for `Cc1cn([C@H]2C[C@H](O)[C@@H](COP(=O)(O)OP(=O)(O)OP(=O)(O)O)O2)c(=O)[nH]c1=O` [DEOXYTHYMIDINE_TRIPHOSPHATE], the Kd in [1] came to 2.65 µM; in assay [2], 2.08 µM; in assay [8], 2.9 µM; in [10] it was 2.85 µM; in [13], 1.2 µM.
Regarding `Nc1ccn([C@H]2C[C@H](O)[C@@H](COP(=O)(O)OP(=O)(O)OP(=O)(O)O)O2)c(=O)n1` [DEOXYCYTIDINE TRIPHOSPHATE], the Kd in [1] was found to be 2.99 µM; in assay [2] it was 1.14 µM; in assay [8], 2.51 µM; in [10], 2.49 µM; in assay [13], 1.23 µM. For the same molecule, the Ratio is 1.06 in assay [4]; 0.44 in assay [5]; 1.07 in assay [6]; 0.58 in [9]; 0.53 in assay [12].
`Cc1cn([C@H]2C[C@H](N=[N+]=[N-])[C@@H](CO[P@](=O)(O)O[P@](=O)(O)OP(=O)(O)O)O2)c(=O)[nH]c1=O` [ZIDOVUDINE TRIPHOSPHATE]: the Kd was determined as 3.5 µM in assay [1], 1.99 µM in assay [2], 2.9 µM in [10] and 1.15 µM in assay [13].

Source of the values: ChEMBL document CHEMBL1153554, “Mechanisms by which the G333D mutation in human immunodeficiency virus type 1 Reverse transcriptase facilitates dual resistance to zidovudine and lamivudine” (Antimicrob Agents Chemother, 2008).
